ChEMBL document CHEMBL1629431, “Synthesis and antitumor activity of some 2, 3-disubstituted quinazolin-4(3H)-ones and 4, 6- disubstituted- 1, 2, 3, 4-tetrahydroquinazolin-2H-ones” (2010)

Experiments:
Assay type in all cases: functional
OVCAR-4 = experiment: Growth inhibition of human OVCAR4 cells at 10 uM after 48 hrs by coulter counter method; details: OVCAR-4, 48 h, read-out: GI
Procedure, shortened: (§1)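 Single high-dose NCI 60-cell-line panel screen across nine tumor subpanels. Test solutions (0.2 mL) were added in duplicate to wells holding 1.8 mL of culture at 6 × 10⁴ cells/mL. Controls got PBS and DMSO at identical dilutions. Incubation was 48 h at 37 °C in humidified 5% CO₂. Cells were diluted 10-fold in saline, Coulter-counted and dilution-corrected. Results were expressed as percent growth inhibition versus control.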

MDA-MB-231 = experiment: Growth inhibition of human MDA-MB-231 cells at 10 uM after 48 hrs by coulter counter method; details: MDA-MB-231, 48 h, read-out: GI; procedure, shortened: as §1
MOLT-4 = experiment: Growth inhibition of human MOLT4 cells at 10 uM after 48 hrs by coulter counter method; details: MOLT-4, 48 h, read-out: GI; procedure, shortened: as §1
CCRF-CEM = experiment: Growth inhibition of human CCRF-CEM cells at 10 uM after 48 hrs by coulter counter method; details: read-out: GI; procedure, shortened: as §1
786-0 = experiment: Growth inhibition of human 786-0 cells at 10 uM after 48 hrs by coulter counter method; details: 786-0, 48 h, read-out: GI; procedure, shortened: as §1
CAKI-1 = experiment: Growth inhibition of human Caki1 cells at 10 uM after 48 hrs by coulter counter method; details: CAKI-1, 48 h, read-out: GI; procedure, shortened: as §1
UACC-62 = experiment: Growth inhibition of human UACC62 cells at 10 uM after 48 hrs by coulter counter method; details: UACC-62, 48 h, read-out: GI; procedure, shortened: as §1
[1] = Growth inhibition of human Hs 578T cells at 10 uM after 48 hrs by coulter counter method; details: read-out: GI; procedure, shortened: as §1
U-251 = experiment: Growth inhibition of human U251 cells at 10 uM after 48 hrs by coulter counter method; details: U-251, 48 h, read-out: GI; procedure, shortened: as §1
M14 = experiment: Growth inhibition of human M14 cells at 10 uM after 48 hrs by coulter counter method; details: M14, 48 h, read-out: GI; procedure, shortened: as §1
PC-3 = experiment: Growth inhibition of human PC3 cells at 10 uM after 48 hrs by coulter counter method; details: PC-3, 48 h, read-out: GI; procedure, shortened: as §1
NCI-H23 = experiment: Growth inhibition of human NCI-H23 cells at 10 uM after 48 hrs by coulter counter method; details: NCI-H23, 48 h, read-out: GI; procedure, shortened: as §1
MDA-MB-468 = experiment: Growth inhibition of human MDA-MB-468 cells at 10 uM after 48 hrs by coulter counter method; details: MDA-MB-468, 48 h, read-out: GI; procedure, shortened: as §1
NCI-H522 = experiment: Growth inhibition of human NCI-H522 cells at 10 uM after 48 hrs by coulter counter method; details: NCI-H522, 48 h, read-out: GI; procedure, shortened: as §1
K562 = experiment: Growth inhibition of human K562 cells at 10 uM after 48 hrs by coulter counter method; details: K562, 48 h, read-out: GI; procedure, shortened: as §1
SN12C = experiment: Growth inhibition of human SN12C cells at 10 uM after 48 hrs by coulter counter method; details: read-out: GI; procedure, shortened: as §1
UO-31 = experiment: Growth inhibition of human UO31 cells at 10 uM after 48 hrs by coulter counter method; details: UO-31, 48 h, read-out: GI; procedure, shortened: as §1
SR = experiment: Growth inhibition of human SR cells at 10 uM after 48 hrs by coulter counter method; details: read-out: GI; procedure, shortened: as §1
SNB-75 = experiment: Growth inhibition of human SNB75 cells at 10 uM after 48 hrs by coulter counter method; details: SNB-75, 48 h, read-out: GI; procedure, shortened: as §1
IGROV-1 = experiment: Growth inhibition of human IGROV1 cells at 10 uM after 48 hrs by coulter counter method; details: IGROV-1, 48 h, read-out: GI; procedure, shortened: as §1
SF-539 = experiment: Growth inhibition of human SF539 cells at 10 uM after 48 hrs by coulter counter method; details: SF-539, 48 h, read-out: GI; procedure, shortened: as §1
NCI-H226 = experiment: Growth inhibition of human NCI-H226 cells at 10 uM after 48 hrs by coulter counter method; details: NCI-H226, 48 h, read-out: GI; procedure, shortened: as §1
HCT-116 = experiment: Growth inhibition of human HCT116 cells at 10 uM after 48 hrs by coulter counter method; details: HCT-116, 48 h, read-out: GI; procedure, shortened: as §1
MCF7 = experiment: Growth inhibition of human MCF7 cells at 10 uM after 48 hrs by coulter counter method; details: MCF7, 48 h, read-out: GI; procedure, shortened: as §1
SK-MEL-2 = experiment: Growth inhibition of human SK-MEL-2 cells at 10 uM after 48 hrs by coulter counter method; details: SK-MEL-2, 48 h, read-out: GI; procedure, shortened: as §1
KM12 = experiment: Growth inhibition of human KM12 cells at 10 uM after 48 hrs by coulter counter method; details: KM12, 48 h, read-out: GI; procedure, shortened: as §1
SK-MEL-28 = experiment: Growth inhibition of human SK-MEL-28 cells at 10 uM after 48 hrs by coulter counter method; details: SK-MEL-28, 48 h, read-out: GI; procedure, shortened: as §1
SK-OV-3 = experiment: Growth inhibition of human SKOV3 cells at 10 uM after 48 hrs by coulter counter method; details: SK-OV-3, 48 h, read-out: GI; procedure, shortened: as §1
A549 = experiment: Growth inhibition of human A549 cells at 10 uM after 48 hrs by coulter counter method; details: A549, 48 h, read-out: GI; procedure, shortened: as §1
SF-268 = experiment: Growth inhibition of human SF268 cells at 10 uM after 48 hrs by coulter counter method; details: SF-268, 48 h, read-out: GI; procedure, shortened: as §1
T47D = experiment: Growth inhibition of human T47D cells at 10 uM after 48 hrs by coulter counter method; details: read-out: GI; procedure, shortened: as §1
COLO 205 = experiment: Growth inhibition of human COLO205 cells at 10 uM after 48 hrs by coulter counter method; details: COLO 205, 48 h, read-out: GI; procedure, shortened: as §1
HL-60(TB) = experiment: Growth inhibition of human HL-60(TB) cells at 10 uM after 48 hrs by coulter counter method; details: HL-60, 48 h, read-out: GI
Procedure, shortened: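 Part of the NCI 60-cell-line single-high-dose panel. Cells were seeded at 6 × 10⁴ cells/mL with test solution in duplicate wells, alongside PBS/DMSO controls at identical dilutions. Plates were held 48 h at 37 °C in a humidified 5% CO₂ incubator. Cells were then diluted 10-fold in saline and counted by Coulter counter, with counts corrected for dilution. Results are percent growth of treated cells, reported as GI %.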

OVCAR-8 = experiment: Growth inhibition of human OVCAR8 cells at 10 uM after 48 hrs by coulter counter method; details: OVCAR-8, 48 h, read-out: GI; procedure, shortened: as §1

Row | Compound | inhibition of growth at 10 µM (OVCAR-4) | inhibition of growth at 10 µM (MDA-MB-231) | inhibition of growth at 10 µM (MOLT-4) | inhibition of growth at 10 µM (786-0) | inhibition of growth at 10 µM (UACC-62) | inhibition of growth at 10 µM [1] | inhibition of growth at 10 µM (U-251) | inhibition of growth at 10 µM (M14) | inhibition of growth at 10 µM (PC-3) | inhibition of growth at 10 µM (NCI-H23) | inhibition of growth at 10 µM (MDA-MB-468) | inhibition of growth at 10 µM (NCI-H522) | inhibition of growth at 10 µM (SN12C) | inhibition of growth at 10 µM (UO-31) | inhibition of growth at 10 µM (SR) | inhibition of growth at 10 µM (SNB-75) | inhibition of growth at 10 µM (IGROV-1) | inhibition of growth at 10 µM (SF-539) | inhibition of growth at 10 µM (NCI-H226) | inhibition of growth at 10 µM (HCT-116) | further results
1 | COc1ccc(-n2c(SC)nc3ccccc3c2=O)cc1 | 30% | 30% | 30% | 30% | 30% | 30% | 30% | 30% | 30% | 30% | 30% | 30% | 30% | 30% | 30% | 30% | 30% | 30% | 30% | 30% | inhibition of growth at 10 µM (CCRF-CEM): 30%; inhibition of growth at 10 µM (CAKI-1): 30%; inhibition of growth at 10 µM (K562): 30.1%; inhibition of growth at 10 µM (MCF7): 30%; inhibition of growth at 10 µM (SK-MEL-2): 30%; inhibition of growth at 10 µM (KM12): 30%; inhibition of growth at 10 µM (SK-MEL-28): 30%; inhibition of growth at 10 µM (SK-OV-3): 30%; inhibition of growth at 10 µM (A549): 30%; inhibition of growth at 10 µM (SF-268): 30%; inhibition of growth at 10 µM (T47D): 30%; inhibition of growth at 10 µM (COLO 205): 30%; inhibition of growth at 10 µM (HL-60(TB)): 30%; inhibition of growth at 10 µM (OVCAR-8): 30%
2 | COc1ccc(C(=O)CSc2nc3ccccc3c(=O)n2-c2ccc(Cl)cc2)cc1 | 53.5% | 40.9% | 30% | 41.3% | 42.2% | 30% | 65.1% | 38.4% | 30% | 30% | 35.4% | < 30% | 30% | 37.2% | 30% | 71.1% | 48.9% | 48.6% | 30% | 30% | inhibition of growth at 10 µM (MCF7): 30%; inhibition of growth at 10 µM (SK-MEL-2): 34.2%; inhibition of growth at 10 µM (KM12): 30%; inhibition of growth at 10 µM (SK-MEL-28): 37.3%; inhibition of growth at 10 µM (SK-OV-3): 44.7%; inhibition of growth at 10 µM (SF-268): 48.8%; inhibition of growth at 10 µM (T47D): 30%; inhibition of growth at 10 µM (COLO 205): 48.9%; inhibition of growth at 10 µM (HL-60(TB)): 30%; inhibition of growth at 10 µM (OVCAR-8): 76.2%
